Most compounds without a hit are left out; they make up all but 7.4% or so of the library.
S1P1 ag-PAM: S1P1 agonists and agonism potentiators, primary screen, cell-based, primary and confirmation screens, CRE-bla reporter. Sphingosine 1-phosphate receptor 1 (Homo sapiens), P21453. S1P1 CRE-bla cells, forskolin, beta-lactamase FRET, potentiator mode; S1P1 agonist co-added at EC20, 2 nM; 100% = saturating reference agonist, 0% = basal. activation, % at 9.5 µM. 56,000 tested, 0.57% active. AID 449, 2006;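 active means activation above a cutoff set at the mean activation of all tested compounds plus 3 SD, cut at about 54% in these data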;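 further: forskolin at 4 µM as EC80 and the EC20 agonist is SEW2871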
Target sequence (P21453 whole entry, looked up): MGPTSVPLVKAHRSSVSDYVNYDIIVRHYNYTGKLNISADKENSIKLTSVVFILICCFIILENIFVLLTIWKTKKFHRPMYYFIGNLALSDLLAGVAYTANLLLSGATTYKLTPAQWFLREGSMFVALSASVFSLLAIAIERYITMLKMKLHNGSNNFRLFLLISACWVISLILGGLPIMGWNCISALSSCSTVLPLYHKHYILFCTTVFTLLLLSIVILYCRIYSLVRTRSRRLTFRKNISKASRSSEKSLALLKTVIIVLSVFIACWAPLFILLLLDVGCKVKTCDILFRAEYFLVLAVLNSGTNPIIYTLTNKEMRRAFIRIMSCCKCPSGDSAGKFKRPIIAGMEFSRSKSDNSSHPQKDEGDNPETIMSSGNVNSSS
S1P3 agonist: human S1P3 receptor agonists, primary screen, cell-based, primary and confirmation, NFAT-BLA reporter; Sphingosine 1-phosphate receptor 3 (Homo sapiens), Q99500; S1P3 NFAT-BLA reporter cells, agonism, FRET ratio; relative to 1 µM S1P, basal subtracted; activation, % at 4.5 µM; 60,000 tested, 0.1% active; AID 373, 2006;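 active means activation above the screen-wide mean plus 3 SD, cut at about 4.5% in these data, passing the limit was not always enough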
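Measure – % activation relative to 1 µM S1P (100%), per plate · System – stable CHO line with human S1P3, Gα16, NFAT-BLA reporter · Timing – cells plated overnight, compound 4 h 37 °C, substrate 2 h RT · Technique – fluorescent BLA substrate, ex 405 nm, em 460/535 nm ratio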
M1 ag: M1 muscarinic receptor agonists, primary screen, CHO-M1 cells, Fluo-4 calcium, agonist mode; Muscarinic acetylcholine receptor M1; Fluo-4 calcium fluorescence; active compounds read high; B-score at 10 µM; 64,000 tested, 3% active; AID 626, 2007;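 active means fluorescence rise, raw or as B-score row- and column-corrected plate score, outside the 99.7% band of its plate's samples, either direction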
M1 antag: antagonists of rat M1 muscarinic receptor; Muscarinic acetylcholine receptor M1 (Rattus norvegicus), P08482; CHO-M1 cells, Fluo-4 calcium, ACh EC80 antagonist mode; active compounds read low; B-score at 10 µM; 64,000 tested, 3.4% active; AID 628, 2007;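 active means calcium fluorescence response, raw or row-and-column corrected B-score, differing from the plate sample mean either way at a set confidence level, mostly lower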
Jurkat tox 60K: cytotoxicity toward Jurkat T cells, primary screen, cytotoxicity control, cell-based, Jurkat E6.1, 60K MLSMR library; 56,000 tested, 1.2% active; AID 463, 2006; inhibition, % at 4 µM; Jurkat E6.1 viability, ATP luminescence, 48 h;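 active means inhibition above the mean inhibition of all tested compounds plus 3 SD, cut at about 28% in these data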
JNK3 blocker: JNK3 kinase activity inhibitors, primary screen, biochemical, human, purified enzyme | Mitogen-activated protein kinase 10 (Homo sapiens), P53779 | HTS | inhibition, % at 8 µM | 60,000 tested, 0.61% active; in the data active means inhibition above about 17%
M1 antag confirm: rat M1 muscarinic receptor antagonists, confirmation, CHO cells, Fluo-4 calcium, duplicate; ACh EC80 antagonism; active compounds read low; shares compounds with M1 antag; 1,700 tested, 43% active; calcium response (max-min fluorescence) at 10 µM;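 active means calcium response below the same-plate mean of wells given acetylcholine alone at its 80%-effect dose, minus 3 SD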
mGluR4 antag: human mGluR4 response to M1 antagonist hits, M1 allosteric modulator project, cell-based, antagonist mode, secondary assay 1. shares compounds with M1 antag. CHO-mGluR4 calcium flux, Fluo-4 fluorescence, glutamate EC80; active compounds read low. fluorescence response (max-min) at 10 µM. 1,700 tested, 0.9% active. AID 678, 2007;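 active means fluorescence response below the plate's average for near-maximal glutamate wells, less 3 SD of those wells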;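 further: raw unnormalized fluorescence span taken in the window right after glutamate addition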
Numbers stand for hits; – = inactive; · = no result given.

SMILES | S1P1 ag-PAM | S1P3 agonist | M1 ag | M1 antag | Jurkat tox 60K | JNK3 blocker | M1 antag confirm | mGluR4 antag
Cc1nn(C)cc1CN(C)C(=O)c1nn2c(c1Cl)NC(c1cccs1)CC2C(F)(F)F (stereo not drawn) | – | – | – | – | – | – | · | ·
CCCC(=O)Nc1ccc2oc(-c3cccnc3)nc2c1 | – | – | – | -2.38 | – | – | – | –
CN1CCN(c2ccc(NC(=O)c3cccc(OCc4ccccc4)c3)cc2)CC1 | – | – | – | -5.29 | – | – | 304 | –
Cc1c(NC(=O)CN2CCN(C(c3ccccc3)c3ccccc3)CC2)c(=O)n(-c2ccccc2)n1C | – | – | – | – | – | – | · | ·
COc1ccc(NC(=O)CSc2nccc(C)n2)cc1 | – | – | – | – | – | – | · | ·
Cc1cc(C)n(CCc2nc3c4ccccc4n(CC(=O)Nc4ccc(Cl)cc4F)c(=O)n3n2)n1 | – | – | – | – | – | – | · | ·
O=C(Nc1ccccc1-c1ccccc1)NC1CCN(CC(=O)N2CCOCC2)CC1 | – | – | – | -6 | – | – | 323 | –
CCCC(O)(CCN1CCOCC1)c1ccc(Br)cc1 (stereo not drawn) | – | – | – | -3.56 | – | – | 283 | –
COc1cccc(CN(Cc2cccnc2)S(=O)(=O)c2ccc(-n3cnnn3)c(C)c2)c1OC | – | – | – | – | – | – | · | ·
O=C(CSc1nc2cc(Cl)ccc2s1)NC(=O)NCc1ccco1 | – | – | – | -2.1 | – | – | – | –
CCn1c(=O)c(C(=O)Nn2c(C)nc3ccccc3c2=O)c(O)c2ccccc21 | – | – | – | -13.6 | – | – | – | –
CCOc1ncccc1C(=O)OCC(=O)Nc1cc(C(=O)OC)ccc1C(=O)OC | · | · | – | – | · | · | · | ·
CCc1c(C)nc(SC)n(CC#N)c1=O | – | – | – | – | – | – | · | ·
COC(=O)c1cc(NS(=O)(=O)c2ccc3c(c2)CCC(=O)N3)cc(C(=O)OC)c1 | – | – | – | – | – | – | · | ·
Cc1ccc(Cn2c(NCCc3ccccc3)nc3c2c(=O)n(C)c(=O)n3C)cc1 | – | – | – | – | – | – | · | ·
COc1cc(NS(=O)(=O)c2ccc(NC(=O)c3ccco3)cc2)nc(OC)n1 | · | · | – | -2.2 | · | · | – | –
CC(C)(C)c1ccc(C(=O)NCc2cccnc2)cc1 | – | – | – | – | – | – | · | ·
CCOC(=O)c1c(C)[nH]c(C(=O)CN2C(=O)NC(C)(c3ccc(C)cc3)C2=O)c1C (stereo not drawn) | – | – | – | – | – | – | · | ·
CCOC(=O)c1ccc(N2C(=O)C3ON(c4ccccc4)C(c4ccco4)C3C2=O)cc1 (stereo not drawn) | – | – | – | – | – | – | · | ·
O=S(=O)(c1ccc2oc(-c3ccncc3)nc2c1)c1ccc2oc(-c3ccncc3)nc2c1 | – | – | – | – | – | – | · | ·
COC(=O)c1cc(NC(=O)Cn2c(=O)cnc3ccccc32)cc(C(=O)OC)c1 | – | – | – | – | – | – | · | ·
CCCCN(CCCNC(=O)c1c(C)cc(=O)oc1C)c1ccccc1 | · | · | – | – | · | · | · | ·
COC(=O)c1cc(=O)n(Cc2ccc3c(c2)OCO3)c(=Nc2ccccc2)s1 | – | – | – | – | – | – | · | ·
O=C(NC1CCS(=O)(=O)C1)C1CCCCN1S(=O)(=O)c1ccc(Cl)cc1 (stereo not drawn) | · | · | – | -3.4 | · | · | – | –
O=C(NCCCN1CCN(c2cccc(Cl)c2)CC1)C1CCC(=O)N1Cc1ccccc1Cl (stereo not drawn) | – | – | – | -2 | – | – | – | –
SMILES | S1P1 ag-PAM | S1P3 agonist | M1 ag | M1 antag | Jurkat tox 60K | JNK3 blocker | M1 antag confirm | mGluR4 antag
CS(=O)(=O)N1CCN(C(=O)C2c3ccccc3Oc3ccccc32)CC1 | – | – | – | -2.2 | – | – | 365 | –
Cc1cccc(NC(=O)c2ccccn2)c1C | – | – | – | -1.9 | – | – | – | –
CCN(CCCNC(=O)c1c(C)cc(=O)oc1C)c1ccccc1 | · | · | – | -3.9 | · | · | – | –
CCn1ncc(C2=NOC(C(=O)NCCc3ccccc3)C2)c1C (stereo not drawn) | – | – | – | – | – | – | · | ·
COC(=O)c1ccccc1NC(=O)NCc1ccccn1 | – | – | – | – | – | – | · | ·
O=C(Nc1cccc(Cl)c1N1CCCC1)c1cc2ccccc2o1 | – | – | – | – | – | – | · | ·
C=CCn1c(=O)c2ccccc2n2c(SCC(=O)c3ccccc3)nnc12 | – | – | – | – | – | – | · | ·
CCOc1ccc(Nc2nc(Cc3nnc(SCC(=O)NCC4CCCO4)n3C)cs2)cc1 (stereo not drawn) | – | – | – | – | – | – | · | ·
CCN(CC)c1ccc(C2C(C(=O)OCCOC)=C(C)NC3=C2C(=O)CCC3)cc1 (stereo not drawn) | – | – | – | -10.1 | – | – | 222 | –
CCOC(=O)C1CCN(C(=O)c2cc3cc4cc(OC)ccc4nc3o2)CC1 | – | – | – | -3.2 | – | – | 432 | –
O=S(=O)(c1ccc(Oc2ccc(S(=O)(=O)N3CCOCC3)cc2)cc1)N1CCOCC1 | – | – | – | – | – | – | · | ·
CCS(=O)(=O)c1nc2ccccc2n1CC(=O)N1CCOCC1 | – | – | – | -2.7 | – | – | – | –
O=S(=O)(c1ccc(F)cc1)N1CCC(N2CCN(c3ccccc3)CC2)CC1 | · | – | – | – | – | – | · | ·
COc1ccc(CCn2nnnc2C(c2ccc(Cl)cc2)N2CCN(C)CC2)cc1OC (stereo not drawn) | – | – | – | -3.1 | – | – | – | –
COCCOC(=O)c1c(C)oc2ccc(OC(=O)c3ccc4c(c3)OCO4)cc12 | – | – | – | – | – | – | · | ·
Cc1cccc(NC(=O)C2CCCN(S(=O)(=O)c3cccc4cccnc34)C2)c1 (stereo not drawn) | – | – | – | – | – | – | · | ·
O=C(Nc1ccc2c(c1)nc1n2CCOC1)c1ccccc1 | – | – | – | – | – | – | · | ·
Cc1ccc2nc3c(cc(C(=O)NCc4ccccc4)c(=N)n3CCCn3ccnc3)c(=O)n2c1 | – | – | – | -4.2 | – | – | – | –
O=C(c1ccc(C(=O)N2CCOCC2)nc1)N1CCOCC1 | · | – | – | – | – | – | · | ·
COc1ccccc1OCC(O)Cn1c(=N)n(CCN2CCCCC2)c2ccccc21 (stereo not drawn) | · | · | – | -1.6 | · | · | – | –

Assay outcomes deposited in PubChem by several laboratories.
